The results in this text go back to the M2OR odorant receptor database.

Conditions in all cases: stereoisomer not certain
Experiment [1] addresses T1, UniProt Q8VGC6.
T1 sequence (whole entry): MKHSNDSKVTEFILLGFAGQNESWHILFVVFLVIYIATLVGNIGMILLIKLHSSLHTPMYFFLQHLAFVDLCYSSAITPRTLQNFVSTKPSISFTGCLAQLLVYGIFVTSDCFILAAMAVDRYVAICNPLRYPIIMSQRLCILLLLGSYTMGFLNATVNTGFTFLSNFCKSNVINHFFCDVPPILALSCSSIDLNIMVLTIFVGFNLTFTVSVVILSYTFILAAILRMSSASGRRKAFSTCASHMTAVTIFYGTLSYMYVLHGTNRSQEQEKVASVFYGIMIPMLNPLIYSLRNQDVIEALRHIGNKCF
In a few lines:
(§1)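 Each entry records the cell line, G-protein, co-transfected protein and tags used. Methods varied with the source, often transient luciferase assays in mammalian cell lines. A receptor–molecule pair is called responsive (active) if the original authors judged its signal statistically different from baseline and non-responsive (inactive) otherwise.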

Experiment [2] addresses T2, UniProt Q8VGD7.
T2 sequence (whole entry): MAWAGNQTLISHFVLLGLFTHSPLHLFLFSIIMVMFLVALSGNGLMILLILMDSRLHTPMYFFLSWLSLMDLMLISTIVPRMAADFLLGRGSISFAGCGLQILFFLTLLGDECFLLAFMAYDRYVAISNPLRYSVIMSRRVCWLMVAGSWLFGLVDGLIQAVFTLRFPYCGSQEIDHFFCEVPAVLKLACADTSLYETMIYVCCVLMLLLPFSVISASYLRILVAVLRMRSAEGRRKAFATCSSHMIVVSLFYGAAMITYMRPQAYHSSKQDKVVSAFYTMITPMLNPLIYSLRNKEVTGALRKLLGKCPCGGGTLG
In short, it runs like this:
as §1

In experiment [3] the target is T3, UniProt Q8VGH1.
T3 sequence (whole entry): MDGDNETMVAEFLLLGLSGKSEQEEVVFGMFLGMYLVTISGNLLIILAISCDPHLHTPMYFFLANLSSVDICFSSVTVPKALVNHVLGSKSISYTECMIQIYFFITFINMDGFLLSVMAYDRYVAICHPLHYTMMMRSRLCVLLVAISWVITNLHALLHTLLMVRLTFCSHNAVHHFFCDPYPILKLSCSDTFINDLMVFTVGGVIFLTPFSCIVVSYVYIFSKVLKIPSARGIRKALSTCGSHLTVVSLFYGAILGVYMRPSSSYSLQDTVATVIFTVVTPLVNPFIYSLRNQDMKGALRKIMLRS
In a few lines: as §1

Experiment [4] deals with T4, UniProt Q8VGJ1.
T4 sequence (whole entry): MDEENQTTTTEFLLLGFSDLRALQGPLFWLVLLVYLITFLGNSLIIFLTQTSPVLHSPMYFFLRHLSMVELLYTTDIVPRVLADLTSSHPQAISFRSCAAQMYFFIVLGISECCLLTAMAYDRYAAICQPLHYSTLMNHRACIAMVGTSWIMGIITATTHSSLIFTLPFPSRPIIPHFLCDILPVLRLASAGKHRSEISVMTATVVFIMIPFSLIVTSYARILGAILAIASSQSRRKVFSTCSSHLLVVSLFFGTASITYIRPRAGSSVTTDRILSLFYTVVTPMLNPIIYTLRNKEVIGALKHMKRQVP
In a few lines:
as §1

For experiment [5], the target named is T5, UniProt Q8VGJ3.
T5 sequence (whole entry): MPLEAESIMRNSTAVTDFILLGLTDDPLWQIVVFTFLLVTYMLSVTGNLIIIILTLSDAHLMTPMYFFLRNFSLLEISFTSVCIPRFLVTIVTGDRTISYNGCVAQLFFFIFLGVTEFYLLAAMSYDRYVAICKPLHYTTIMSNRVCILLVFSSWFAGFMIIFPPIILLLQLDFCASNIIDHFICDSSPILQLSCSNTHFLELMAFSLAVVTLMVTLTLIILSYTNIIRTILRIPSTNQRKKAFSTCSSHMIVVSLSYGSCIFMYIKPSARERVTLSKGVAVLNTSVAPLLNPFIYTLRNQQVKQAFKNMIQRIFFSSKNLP
In short, it runs like this: as §1

Experiment [6] deals with T6, UniProt Q8VGJ5.
T6 sequence (whole entry): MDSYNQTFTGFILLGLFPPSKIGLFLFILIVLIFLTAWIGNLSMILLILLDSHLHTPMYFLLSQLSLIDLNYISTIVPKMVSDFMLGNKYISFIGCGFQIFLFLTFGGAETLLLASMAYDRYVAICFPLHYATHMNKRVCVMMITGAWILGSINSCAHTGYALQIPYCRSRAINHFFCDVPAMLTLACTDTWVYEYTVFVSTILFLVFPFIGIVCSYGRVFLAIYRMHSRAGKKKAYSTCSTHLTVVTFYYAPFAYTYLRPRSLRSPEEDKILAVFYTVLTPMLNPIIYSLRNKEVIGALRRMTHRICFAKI
In a few lines: as §1

The target of experiment [7] is T7, UniProt Q8VGL0.
T7 sequence (whole entry): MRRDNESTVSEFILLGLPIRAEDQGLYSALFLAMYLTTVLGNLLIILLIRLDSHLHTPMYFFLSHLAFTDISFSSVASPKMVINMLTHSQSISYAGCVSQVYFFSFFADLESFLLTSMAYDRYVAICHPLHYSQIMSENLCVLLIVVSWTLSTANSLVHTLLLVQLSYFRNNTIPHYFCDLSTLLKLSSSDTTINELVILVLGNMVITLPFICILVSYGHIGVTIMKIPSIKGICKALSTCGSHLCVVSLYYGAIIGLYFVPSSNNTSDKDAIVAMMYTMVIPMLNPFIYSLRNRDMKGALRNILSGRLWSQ
In short, it runs like this: as §1

For experiment [8], the target named is T8, UniProt Q8VGL7.
T8 sequence (whole entry): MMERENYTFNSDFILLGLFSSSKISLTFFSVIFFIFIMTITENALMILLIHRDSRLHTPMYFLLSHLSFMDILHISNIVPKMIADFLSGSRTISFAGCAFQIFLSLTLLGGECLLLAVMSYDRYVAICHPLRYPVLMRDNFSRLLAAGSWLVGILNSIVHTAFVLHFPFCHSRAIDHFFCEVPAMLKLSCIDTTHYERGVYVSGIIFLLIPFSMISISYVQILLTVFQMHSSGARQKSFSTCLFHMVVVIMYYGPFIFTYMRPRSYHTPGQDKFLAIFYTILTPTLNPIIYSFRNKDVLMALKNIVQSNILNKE
In short, it runs like this:
as §1

Experiment [9] has as its target UniProt Q8VGE3. In short, it runs like this:
as §1

Experiment [10] has as its target UniProt Q8VGK6. In short, it runs like this:
as §1

Chain of UniProt Q8VGK6 (Q8VGK6 as listed by the source): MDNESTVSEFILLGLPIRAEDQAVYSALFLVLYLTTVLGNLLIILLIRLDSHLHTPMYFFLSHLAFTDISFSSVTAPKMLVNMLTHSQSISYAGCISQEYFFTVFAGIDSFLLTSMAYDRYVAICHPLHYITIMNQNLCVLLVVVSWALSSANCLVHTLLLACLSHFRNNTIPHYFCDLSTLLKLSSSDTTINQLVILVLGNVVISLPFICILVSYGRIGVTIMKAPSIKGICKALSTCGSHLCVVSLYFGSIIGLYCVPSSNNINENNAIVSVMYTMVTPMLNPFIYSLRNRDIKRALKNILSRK
Chain of UniProt Q8VGE3 (Q8VGE3 as listed by the source): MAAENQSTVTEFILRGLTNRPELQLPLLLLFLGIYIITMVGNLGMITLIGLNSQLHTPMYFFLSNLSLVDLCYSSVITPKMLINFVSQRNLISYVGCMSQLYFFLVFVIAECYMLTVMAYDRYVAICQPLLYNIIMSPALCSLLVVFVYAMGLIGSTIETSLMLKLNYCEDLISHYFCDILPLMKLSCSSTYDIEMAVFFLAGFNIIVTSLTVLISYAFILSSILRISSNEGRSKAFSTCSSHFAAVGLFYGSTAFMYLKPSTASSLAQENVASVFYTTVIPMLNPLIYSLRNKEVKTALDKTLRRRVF

For the molecule `CCCCCC=O`, the “odorant receptor agonist call” value in [1], in experiment [2], in experiment [3], in experiment [4], in [5] and in experiment [6] was “inactive” in each case. The “odorant receptor agonist call” value in [7] and in [8] was “inactive” in each case.

Turning to `CC(=O)OCc1ccccc1`, the “odorant receptor agonist call” value in experiment [1] and in experiment [6] was “active” each time. The “odorant receptor agonist call” value in [2], in experiment [3], in experiment [4], in [5], in [7] and in [8] was “inactive” in each case.

For the molecule `CCCCOC=O`, the “odorant receptor agonist call” value in [1], in [2], in experiment [3], in [4], in experiment [5] and in [6] was “inactive” each time. Further, the “odorant receptor agonist call” value in experiment [7] and in experiment [8] was “inactive” in each case.

With `CCC=O`, the “odorant receptor agonist call” value in experiment [1] was “inactive”.

With `CCCC(=O)OCC`, in [1], the “odorant receptor agonist call” value was “inactive”.

For the molecule `CC(O)c1ccccc1` (stereo not drawn), the “odorant receptor agonist call” value in [1] is “inactive”.

Take `CCOc1ccccc1`: in experiment [1], the “odorant receptor agonist call” value was “inactive”.

Consider `O=C1CCOc2ccccc21`, for which the “odorant receptor agonist call” value in experiment [1], in experiment [4], in experiment [5] and in experiment [7] was “inactive” throughout. The “odorant receptor agonist call” value in [2], in [9], in [3], in experiment [6], in experiment [10] and in experiment [8] was “active” throughout.

Consider `O=C(c1ccccc1)c1ccccc1`, for which the “odorant receptor agonist call” value in [1], in experiment [2], in [3], in experiment [5], in experiment [6] and in experiment [7] was “inactive” in each case. In addition, the “odorant receptor agonist call” value in experiment [8] was “inactive”. Further, the “odorant receptor agonist call” value in experiment [4] was “active”.

Regarding `CCCCCCCCS`, the “odorant receptor agonist call” value in experiment [1] was “active”. Moreover, the “odorant receptor agonist call” value in experiment [2], in experiment [3], in [4], in experiment [5], in experiment [6] and in [7] was “inactive” each time. Moreover, the “odorant receptor agonist call” value in experiment [8] is “inactive”.

Take `Cc1ccc(OC(=O)C(C)C)cc1`: the “odorant receptor agonist call” value in experiment [1], in experiment [5] and in [7] was “inactive” in each case.

As for `CCCC(C)=O`, the “odorant receptor agonist call” value in [1], in experiment [2], in [3], in [4], in experiment [6] and in [7] was “inactive” each time. Besides, the “odorant receptor agonist call” value in experiment [8] is “inactive”.

Take `CC(=O)Oc1ccccc1`: in experiment [1], the “odorant receptor agonist call” value is “active”. Also, the “odorant receptor agonist call” value in experiment [2], in experiment [3], in [4], in experiment [5], in [6] and in experiment [7] was “inactive” in each case. Moreover, in [8], the “odorant receptor agonist call” value was “inactive”.

For the molecule `C=C1C2CCC(C2)C1(C)C` (stereo not drawn), the “odorant receptor agonist call” value in experiment [1], in experiment [5] and in experiment [7] was “inactive” each time.

Regarding `O=C([O-])CCCCCCCC(=O)[O-].[H+].[H+]`, the “odorant receptor agonist call” value in [1], in experiment [5] and in experiment [7] was “inactive” in each case.

On to `CCCCCCCOC(=O)C(C)C`, for which the “odorant receptor agonist call” value in experiment [1], in [5] and in experiment [7] was “inactive” in each case.

Turning to `CCCCC(=O)CC`, the “odorant receptor agonist call” value in experiment [1] and in experiment [6] was “active” throughout. The “odorant receptor agonist call” value in experiment [2], in [3], in experiment [4], in [5], in experiment [7] and in [8] was “inactive” in each case.

Take `CC(=O)OCCc1ccccc1`: the “odorant receptor agonist call” value in [1], in experiment [5] and in experiment [7] was “inactive” each time.

`CC1CCC(C(C)C)C(=O)C1` (stereo not drawn): the “odorant receptor agonist call” value in experiment [1], in experiment [5] and in experiment [7] was “inactive” each time.

On to `O=C1Cc2ccccc2O1`, for which the “odorant receptor agonist call” value in experiment [1], in experiment [2], in experiment [3], in experiment [4], in experiment [5] and in [6] was “inactive” in each case. In addition, the “odorant receptor agonist call” value in [7] and in experiment [8] was “inactive” in each case.

Take `CCOC(=O)C(C)C`: the “odorant receptor agonist call” value in experiment [1], in experiment [2], in [3], in [4], in [5] and in experiment [7] was “inactive” each time. The “odorant receptor agonist call” value in experiment [6] and in experiment [8] was “active” throughout.

As for `CCCCCCC(=O)[O-].[H+]`, the “odorant receptor agonist call” value in experiment [1], in experiment [2], in [3], in experiment [4], in [6] and in experiment [7] was “inactive” each time. In [8], the “odorant receptor agonist call” value was “inactive”.
